Screening data from PubChem.
KCNQ1 block = inhibitors of human KCNQ1 potassium channel | 310,000 tested, 1.3% active | AID 2642 | CHO-K1 KCNQ1, FluxOR thallium flux fluorescence; hits give high values | B-score at 10 µM | P51787;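 active = compounds whose thallium flux B-score, printed positive for inhibition, exceeds three library SD while starting fluorescence stays within three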;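 also: channel opened by potassium depolarization with thallium stimulus after 20 min compound exposure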
KCNQ1 act = potentiates or activates the human KCNQ1 potassium channel; P51787; CHO-K1 KCNQ1, thallium flux FluxOR fluorescence; hits give high values; B-score at 10 µM; 310,000 tested, 0.35% active;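 active = fluorescence ratio B-score, a plate-corrected score, at least three library SD, with initial intensity B-score within 5 SD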
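Assay system: stable KCNQ1 CHO-K1 line; medium: assay buffer, equal DMSO in all wells; timing: 90 min dye loading and 20 min compound exposure, both at room temperature; technique: kinetic FluxOR thallium fluorescence, 10-s 1-Hz baseline, 110-s post-stimulus read; read-out basis: B score of baseline-normalized fluorescence ratio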
hERG protect = hERG (human) protection from proarrhythmic block; CHO-hERG, FluxOR thallium flux, dofetilide IC70 present; 310,000 tested, 0.51% active; activation (rescue from dofetilide block), less the hit threshold, % at 10 µM; Q12809;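 active = activation above the mean of controls blocked by dofetilide plus 5 SD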;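 also: thallium influx through hERG after potassium depolarization seen as dye fluorescence rise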
KCNK3 block = human KCNK3 channel inhibition, primary screen. O14649. CHO-KCNK3 thallium flux, FluxOR fluorescence; hits give low values. B-score at 10 µM. 340,000 tested, 0.84% active;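 active = B-score under library mean minus 4 SD, starting fluorescence ratio at most library mean plus 5 SD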;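 also: more negative B-score means stronger inhibition of thallium flux through KCNK3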
KCNK9 inh = human KCNK9 channel inhibition. Q9NPC2. HEK293 KCNK9, FluxOR thallium flux fluorescence; hits give low values. B-score at 10 µM. 310,000 tested, 1.2% active;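 active = ratio B-score over 3 SD below the library mean, with starting fluorescence within 5 SD of its mean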;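 also: negative B-score means less thallium flux so channel inhibition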
Kir21 inh = blocks the mouse Kir2.1 inward-rectifier potassium channel | AID 1672 | HEK293-Kir2.1, FluxOR thallium flux fluorescence; hits give low values | B-score at 10 µM | 310,000 tested, 0.85% active | P35561;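 active = fluorescence ratio B-score at or below minus 3 SD of library scores, with starting-brightness B-score within 2 SD, cut at about -4.2 in these data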;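 also: channel flux triggered by added potassium and thallium sulfate stimulus; B-score of peak minus minimum fluorescence over baseline after thallium stimulus; more negative B-score means stronger Kir2.1 block with less thallium influx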
KCNQ1 block val = human KCNQ1 channel inhibition, validation assay | inhibition, % at 10 µM | AID 588353 | KCNQ1 cell line, FluxOR thallium flux fluorescence | 1,600 tested, 93% active | shares compounds with KCNQ1 block;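 active = primary screen active, with duplicate mean exceeding buffer control mean plus 3 SD of buffer wells, cut at about 28% in these data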;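 also: 0% = buffer control ratio and 100% = XE991 inhibitor control ratio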
CHO KCNQ1 ctr = KCNQ1 inhibitor counter-screen hit in parental CHO cells. shares compounds with KCNQ1 block. parental CHO-K1, FluxOR thallium flux fluorescence ratio; hits give low values; zero means no signal rise above baseline. fluorescence ratio (Tl flux) at 10 µM. 1,600 tested, 21% active;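 active = mean of duplicate thallium-flux fluorescence ratios in parental host cells more than 5 SD below the buffer control mean, cut at about 0.38 in these data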;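 also: ratio is peak minus minimum fluorescence divided by baseline fluorescence; actives read low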
KCNQ1 APC inh = human KCNQ1 inhibition validated by electrophysiology; AID 624120; KCNQ1-CHO cells, automated patch clamp current; calls only at 10 µM; 490 tested, 20% active; shares compounds with KCNQ1 block;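 active = KCNQ1 current drop exceeding 3 SD of negative control wells, seen in both duplicate runs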;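 also: steady state current during a 2 s step from -80 to +40 mV; negative values mean current inhibition and positive values mean potentiation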
KCNQ2 inh = rat KCNQ2 inhibition in KCNQ1 inhibitor specificity screen | shares compounds with KCNQ1 block | AID 651746 | KCNQ2 cells, FluxOR thallium flux fluorescence | inhibition, % at 10 µM | 1,600 tested, 71% active;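 active = mean percent inhibition of the KCNQ2 thallium signal more than 5 SD above the buffer-only control wells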;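 also: KCNQ2 expressed in CHO cells; 0% = buffer control wells and 100% = XE-991 inhibitor control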
KCNQ1-KCNE1 inh = selectivity of KCNQ1 inhibitors: inhibition of human KCNQ1/KCNE1 channel. shares compounds with KCNQ1 block. 1,600 tested, 77% active. KCNQ1/KCNE1 cells, FluxOR thallium flux fluorescence. inhibition, % at 10 µM. AID 652147;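 active = mean percent inhibition of duplicate wells above the buffer-only control mean plus 3 SD of those controls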;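 also: 0% = buffer only wells and 100% = XE-991 inhibitor control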
An asterisk follows results filed as active. Only some compounds are listed: those with a hit (about 3.7% of all), similar ones and a draw of the others.

`COc1cc2c(cc1OC)C(COc1ccc([N+](=O)[O-])cc1)NCC2` (stereo not drawn) gave KCNQ1 block inactive, KCNQ1 act inactive, hERG protect -7, KCNK3 block inactive, KCNK9 inh inactive and Kir21 inh 2.1.
O=c1c(C(c2nnnn2C2CCCCC2)N2CCCCC2)coc2ccc(Cl)cc12 (stereo not drawn) was read as KCNQ1 block inactive, KCNQ1 act inactive, hERG protect -21, KCNK3 block inactive, KCNK9 inh inactive and Kir21 inh 0.15.
Cn1c(=O)c(NC2CCCCC2)c2c3c(cccc31)C(=O)c1ccccc1-2 was read as KCNK3 block inactive.
O=C(Nc1nnc(Cc2ccccc2)s1)c1ccco1 was read as KCNQ1 block inactive, KCNQ1 act inactive, hERG protect 1, KCNK3 block inactive, KCNK9 inh inactive and Kir21 inh 0.84.
`Cc1ccc(OCC(O)CN2CCC(Cc3ccccc3)CC2)c(C)c1` (stereo not drawn) gave KCNQ1 block 7*, KCNQ1 act inactive, hERG protect -17, KCNK3 block inactive, KCNK9 inh inactive, Kir21 inh -4.6*, KCNQ1 block val 31*, CHO KCNQ1 ctr 0.44, KCNQ2 inh 76%* and KCNQ1-KCNE1 inh 63%*.
Screening COC(=O)C1CCCCN1C(=O)c1cc(COc2cccc3cnccc23)on1 (stereo not drawn) returned KCNQ1 block 9*, KCNQ1 act inactive, hERG protect -22, KCNK3 block inactive, KCNK9 inh inactive, Kir21 inh 1, KCNQ1 block val 25*, CHO KCNQ1 ctr 0.57, KCNQ2 inh 75%* and KCNQ1-KCNE1 inh inactive.
Cc1ccc(C(=O)Nc2cccnc2Oc2ccc(Cl)cc2)cc1 was read as KCNQ1 block inactive, KCNQ1 act inactive, hERG protect -12, KCNK3 block inactive, KCNK9 inh inactive and Kir21 inh -1.4.
For O=C(O)c1ccccc1NC(=O)c1cc(-c2ccccc2)nc2ccccc12 the results were KCNQ1 block 7*, KCNQ1 act inactive, hERG protect -31, KCNK3 block inactive, KCNK9 inh inactive, Kir21 inh 1.5, KCNQ1 block val 70*, CHO KCNQ1 ctr 0.48, KCNQ2 inh 82%* and KCNQ1-KCNE1 inh 120%*.
`COc1ccc(Nc2nc(N3CCCCC3)nc3ccccc23)c(OC)c1` gave KCNQ1 block 12*, KCNQ1 act inactive, hERG protect -17, KCNK3 block inactive, KCNK9 inh inactive, Kir21 inh -7*, KCNQ1 block val 98*, CHO KCNQ1 ctr 0.43, KCNQ1 APC inh inactive, KCNQ2 inh 90%* and KCNQ1-KCNE1 inh 94%*.
Screening Nc1ncc(Br)cc1S(=O)(=O)Nc1cc(C(F)(F)F)cc(C(F)(F)F)c1 returned KCNQ1 block 10*, KCNQ1 act inactive, hERG protect -11, KCNK3 block inactive, KCNK9 inh inactive, Kir21 inh -2.9, KCNQ1 block val 108*, CHO KCNQ1 ctr 0.45, KCNQ2 inh inactive and KCNQ1-KCNE1 inh inactive.
Screening CN(C)CCNC(=O)C(=O)NCC1CCCN1S(=O)(=O)c1cccs1 (stereo not drawn) returned KCNQ1 block inactive, KCNQ1 act inactive, hERG protect -11, KCNK3 block inactive, KCNK9 inh inactive and Kir21 inh -0.54.
COc1ccc(N(CC(=O)NC2CC3CCC2C3)S(=O)(=O)c2ccccc2)cc1Cl (stereo not drawn) was read as KCNQ1 block 7*, KCNQ1 act inactive, hERG protect -1, KCNK3 block inactive, KCNK9 inh inactive, Kir21 inh 0.54, KCNQ1 block val 114*, CHO KCNQ1 ctr 0.42, KCNQ1 APC inh active, KCNQ2 inh inactive and KCNQ1-KCNE1 inh 126%*.
Screening CCCCOc1ccc(CSCCN)cc1Cl returned KCNQ1 block 6*, KCNQ1 act inactive, hERG protect -14, KCNK3 block inactive, KCNK9 inh inactive, Kir21 inh -3.8, KCNQ1 block val 68*, CHO KCNQ1 ctr 0.44, KCNQ2 inh inactive and KCNQ1-KCNE1 inh 103%*.
`NC(CSC(c1ccccc1)(c1ccccc1)c1cccc2ccccc12)C(=O)O` (stereo not drawn) gave KCNK3 block inactive.
Screening CCc1cc(Br)ccc1NC(=S)NCCc1ccccc1 returned KCNQ1 block 6*, KCNQ1 act inactive, hERG protect -9, KCNK3 block inactive, KCNK9 inh inactive, Kir21 inh -7.9*, KCNQ1 block val 65*, CHO KCNQ1 ctr 0.51, KCNQ2 inh 59%* and KCNQ1-KCNE1 inh 70%*.
Screening CC(=O)Nc1ccc(NC(=O)Nc2cccc(Cl)c2)cc1 returned KCNQ1 block inactive, KCNQ1 act inactive, hERG protect -7, KCNK3 block inactive, KCNK9 inh inactive and Kir21 inh 2.
COc1cccc(OC)c1C(=O)Nc1ccc2c(c1)CCCN2S(=O)(=O)c1ccc(C)cc1 was read as KCNQ1 block inactive, KCNQ1 act inactive, hERG protect -5, KCNK3 block inactive, KCNK9 inh inactive and Kir21 inh -0.7.
Screening C[C@]12c3[nH]c4ccccc4c3CCN1C(=O)C(CC(=O)NCCCn1ccnc1)C[C@@H]2C(=O)N1CCOCC1 (stereo partly drawn) returned KCNK3 block inactive.
Screening COc1ccccc1C1CC(=O)Oc2cc(C)c(Br)c(C)c21 (stereo not drawn) returned KCNK3 block inactive.
